Assay results gathered from unrelated publications.
Lines come from different studies, so protocols differ.
Effect on: cell growth or viability

| Structure (SMILES) | cell line | test | conditions | IC50 [µM] |
| --- | --- | --- | --- | --- |
| COc1cc2c3c(n(CCCNCCO)c(=O)c2cc1OC)-c1nc2c(cc1C3=O)OCO2 | KMS-27 | MTS | 72 h | 0.141 |
| Nc1ccc(/C=C/C(=O)N2CCc3c(oc4c(-c5ccc(F)cc5)cc(-c5ncc(C(=O)N6CCC(F)(F)CC6)cn5)cc34)C2)cn1 | MIA PaCa-2 | CCK-8 | 72 h | 4.46 |
| O=C(Nc1ccccc1)c1cc(-c2ccccc2)nc2ccc(-c3ccccc3)cc12 | MIA PaCa-2 | MTT | 48 h | > 50 |
| [NH2][Pt]([NH2])([Cl])[Cl] | LNCaP | MTT | 72 h | 10.2 |
| Nc1ccc(/C=C/C(=O)N2CCc3c(oc4c(-c5ccc(F)cc5)cc(-c5ccc(C(=O)N6CCC(F)(F)CC6)cc5F)cc34)C2)cn1 | MIA PaCa-2 | CCK-8 | 72 h | 2.66 |
| COc1cc2c3c(n(CCCn4ccnc4)c(=O)c2cc1OC)-c1nc2c(cc1C3=O)OCO2 | KMS-27 | MTS | 72 h | 0.238 |
| Cc1sc2c(c1C)C(c1ccc(Cl)cc1)=N[C@@H](CC(=O)NCCCCCCCCNC(=O)COc1cccc3c1C(=O)N(C1CCC(=O)NC1=O)C3=O)c1nnc(C)n1-2 (stereo partly shown) | MOLT-4 | ATP luminescence |  | 0.023 |
| COc1ccc(F)cc1-c1ccc2nc(-c3ccc(F)cc3)cc(C(=O)Nc3ccccc3)c2c1 | MIA PaCa-2 | MTT | 48 h | > 50 |
| C=C(F)C(=O)N1CCN(c2nc(OC[C@@H]3CCCN3C)nc3c2CCN(c2cccc4cccc(Cl)c24)C3)C[C@@H]1CC#N | MIA PaCa-2 | ATP luminescence |  | 0.0565 |
| COc1ccc(-c2cc(C(=O)Nc3ccccc3)c3cc(-c4cnc(Cl)c(C)c4)ccc3n2)cc1 | MIA PaCa-2 | MTT | 48 h | > 50 |
| C=CC(=O)N1CCN(c2nc(=O)n(-c3c(C)ccnc3C(C)C)c3nc(-c4c(O)cccc4F)c(F)cc23)[C@@H](C)C1 | SW837 | ATP luminescence |  | 0.0463 |
| Nc1ccc(/C=C/C(=O)N2CCc3c(oc4c(-c5ccc(F)cc5)cc(-c5ccc(C(=O)N6CCOCC6)nn5)cc34)C2)cn1 | MIA PaCa-2 | CCK-8 | 72 h | 0.46 |
| COc1cc2c3c(n(CCCNC(C)C)c(=O)c2cc1OC)-c1nc2c(cc1C3=O)OCO2 | KMS-27 | MTS | 72 h | 0.206 |
| COc1ccc(-c2cc(C(=O)Nc3ccccc3)c3cc(-c4cc(Cl)ccc4F)ccc3n2)cc1 | MIA PaCa-2 | MTT | 48 h | > 50 |
| COc1cc2c3c(n(CCCN4CCOCC4)c(=O)c2cc1OC)-c1nc2c(cc1C3=O)OCO2 | KMS-27 | MTS | 72 h | 0.53 |
| COc1cccc2c1C(=O)c1c(O)c3c(c(O)c1C2=O)C[C@@](O)(C(=O)CO)C[C@@H]3O[C@H]1C[C@H](N)[C@H](O)[C@H](C)O1 | MIA PaCa-2 | MTT | 48 h | 25.3 |
| COc1cc([C@@H]2c3cc4c(cc3[C@@H](O[C@@H]3O[C@@H]5CO[C@@H](C)O[C@H]5[C@H](O)[C@H]3O)[C@H]3COC(=O)[C@H]23)OCO4)cc(OC)c1O | T47D | MTT | 48 h | 79 |
| COc1ccc(-c2cc(C(=O)Nc3ccccc3)c3cc(-c4cccs4)ccc3n2)cc1 | MIA PaCa-2 | MTT | 48 h | > 50 |
| CCNCCCn1c2c(c3cc(OC)c(OC)cc3c1=O)C(=O)c1cc3c(nc1-2)OCO3 | MOLT-4 | MTS | 72 h | 0.013 |
